A selection: hits, their analogues and other compounds. The true share with any hit is near 3.3%.
SIAE primary = inhibitors of human sialic acid acetylesterase SIAE; Q9HAT2; SIAE FP-Rh probe binding, fluorescence polarization; inhibition, % at 9.66 µM; hit rate 0.69% among 370,000; AID 1053197;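 active = inhibition above a cutoff: mean of compounds within the control limits plus 3 SD of those, cut at about 17% in these data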;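 note: 0% = plate median of compound wells and 100% = probe without SIAE protein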
PRMT1 FP inh = inhibitors of human PRMT1; inhibition, % at 2.79 µM; hit rate 1.3% among 370,000; recombinant PRMT1, activity-based probe fluorescence polarization; AID 652257; Q99873;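 active = inhibition above about 21% made by adding two undisclosed values, limit read from the data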
UHRF1 binding = UHRF1 methyl-DNA binding inhibition; Q96T88; UHRF1 binding to methylated oligo, TR-FRET; inhibition, % at 4.4 µM; hit rate 0.75% among 370,000; in the data active = inhibition above about 21%;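 note: UHRF1 SRA domain binding a hemimethylated CpG hairpin DNA probe; 0% = median of test compound wells and 100% = reference inhibitor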
Target sequence (Q96T88 whole entry, looked up, the tested form may be a part): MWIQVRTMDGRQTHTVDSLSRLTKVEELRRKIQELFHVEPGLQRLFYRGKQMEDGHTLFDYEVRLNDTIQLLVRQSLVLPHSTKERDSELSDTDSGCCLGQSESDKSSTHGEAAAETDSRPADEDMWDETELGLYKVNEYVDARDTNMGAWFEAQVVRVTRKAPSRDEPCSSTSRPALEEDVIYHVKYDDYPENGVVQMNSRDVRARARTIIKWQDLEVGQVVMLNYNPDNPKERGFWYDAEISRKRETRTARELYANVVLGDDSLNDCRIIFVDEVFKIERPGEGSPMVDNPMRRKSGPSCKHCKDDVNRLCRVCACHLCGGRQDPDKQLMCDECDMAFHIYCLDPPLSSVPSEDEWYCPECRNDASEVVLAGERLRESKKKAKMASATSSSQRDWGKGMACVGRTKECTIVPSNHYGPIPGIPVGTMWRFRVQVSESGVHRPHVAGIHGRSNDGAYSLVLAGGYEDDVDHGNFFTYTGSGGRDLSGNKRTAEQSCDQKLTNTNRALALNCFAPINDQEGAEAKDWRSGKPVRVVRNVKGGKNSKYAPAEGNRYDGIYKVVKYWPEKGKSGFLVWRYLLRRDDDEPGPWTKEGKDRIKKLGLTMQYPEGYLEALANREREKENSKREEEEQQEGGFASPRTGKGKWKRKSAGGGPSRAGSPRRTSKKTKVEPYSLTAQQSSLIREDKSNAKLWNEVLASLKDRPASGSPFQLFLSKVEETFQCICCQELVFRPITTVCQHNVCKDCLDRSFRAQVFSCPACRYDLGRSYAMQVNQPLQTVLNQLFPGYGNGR
TDP2 absorb = TDP2 (human) inhibition, absorbance primary screen; O95551; recombinant TDP2, T5PNP hydrolysis, p-nitrophenol absorbance 415 nm; inhibition, % at 12.8 µM; hit rate 0.34% among 370,000;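 active = inhibition above the mean of all tested compounds plus 3 SD, set per campaign, cut at about 25% in these data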;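 note: 0% = DMSO with enzyme and 100% = buffer with substrate but no TDP2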
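Assay system: Recombinant human TDP2 | Quantity: 120 nM TDP2 per well | Incubation: 2 h at 37 °C | Signal: Epi absorbance | Evaluation: Percent inhibition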
LEDGF integ inh = blocks HIV-1 LEDGF/p75-dependent DNA integration; hit rate 0.64% among 370,000; inhibition, % at 3.7 µM; TR-FRET IN-LEDGF/p75 DNA integration, Eu/Cy5;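 active = inhibition above the screen-wide mean plus 3 SD, cut at about 13% in these data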;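 note: signal is the Cy5 over europium emission ratio at 671 and 618 nm; 0% = plate median of compound wells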
MBD2 DNA inh = blocks human MBD2 binding to methylated DNA; inhibition, % at 4.4 µM; Q9UBB5; hit rate 0.31% among 370,000; TR-FRET, MBD2 binding to methylated oligonucleotide; in the data active = inhibition above about 13%
An asterisk follows results filed as active.

SMILES	SIAE primary	PRMT1 FP inh	UHRF1 binding	TDP2 absorb	LEDGF integ inh	MBD2 DNA inh
C[C@H]1[C@@H](NC(=O)c2ccc(C(F)(F)F)cc2)CC[C@@]23CCCN2C(=O)CCC[C@@H]13	5	-1	-1	0	0	-3
CC(Sc1nc2cc([N+](=O)[O-])ccc2n1-c1cccc(C(F)(F)F)c1)C(=O)NC(N)=O (stereo not given)	2	0	95*	-3	2	3
CCCCNC(=O)C[C@H]1C[C@@]2(C(=O)OC)C(=C[C@H](C(C)C)O[C@@H]2C2CC2)N(Cc2ccc3c(c2)OCO3)C1=O	3	-1	-2	-3	-3	5
O=C(CCC(=O)Nc1ccc(F)cc1)N/N=C/c1ccc(O)cc1O	-2	-1	24*	-2	-8	6
Cn1c(=O)cc(NCCc2ccccc2)[nH]c1=O	-4	7	-1	0	0	2
Cc1ccc(C)c(/C=N/Nc2nc3ccccc3c(=O)n2O)c1	4	25*	1	6	-2	5
C=CCOC(=O)N[C@H](c1ccccc1)[C@H](C)/C=C/CC(=O)OC	3	-2	-2	2	-3	4
O=S1(=O)c2ccc(N3CC[C@H](O)C3)cc2O[C@@H]2CCN1C2	0	-8	2	-5	5	-7
COc1cc2c(cc1OC)C(C1C(=O)CC(C)CC1=O)N(C(=O)CCl)CC2 (stereo not given)	8	2	32*	-3	2	-5
C[C@H]1CN(C(=O)OC(C)(C)C)CCN1c1ccc(N2CCS(=O)(=O)CC2)c(C#N)c1	4	3	-2	3	-6	-3
Cc1ccc(SCCC(=O)Nc2ccccc2C(=O)NC(C)C)cc1	-7	-1	22*	8	1	6
Cc1ccc(S(=O)(=O)CCC(=O)NCCc2ccc(Cl)cc2)cc1	6	-4	-2	-8	9	0
O=C(CN1C(=O)S/C(=C\c2ccc(-c3cc(C(=O)O)ccc3Cl)o2)C1=O)Nc1ccc2c(c1)OCO2	-18	18	17	-17	18*	6
Nc1c(C(=O)N2CCN(CCc3ccccc3)CC2)cnn1-c1ccccc1	3	1	-1	-14	-3	-3
N#C/C(=N/Nc1ccc(OC(F)(F)F)cc1)C(N)=S	7	-6	31*	-15	-4	3
CCC[C@H]1[C@@H](OC(=O)NCCc2ccccc2)CC[C@@]23CCCN2C(=O)CCC[C@@H]13	-3	1	0	5	-5	0
Cn1c(Cc2cccs2)nnc1SCC(=O)Nc1ccc2c(c1)OCCO2	3	-1	-2	-1	-1	3
O=C(Cn1cnc2c(NCc3ccccc3)ncnc21)NCc1ccc2[nH]ccc2c1	5	6	24*	2	-1	6
O=C(CCN1CCOCC1)c1ccc2c(c1)OCCO2	0	24*	0	8	0	-7
CC(=O)NC1C(=O)N(CCN2CCOCC2)c2ccc(Cl)cc21 (stereo not given)	1	22*	-2	6	16*	2
O=C(Nc1ccnn1C1CCN(C(=O)c2ccccc2C(F)(F)F)CC1)C1CC1	-5	-1	4	-2	14*	0
COc1cc(/C=N/NC(=O)c2ccccc2)ccc1O	-3	-2	-3	-4	-8	-7
O=C(NC12CC3CC(CC(C3)C1)C2)c1ccc(-c2ccc(Cl)cc2)o1	-19	-1	-6	4	-1	4
O=C(NC1CCCCN(Cc2ccc(Cl)cc2)C1=O)c1cccc(C(F)(F)F)c1 (stereo not given)	-2	4	0	-9	0	7
CCn1c(CSc2nnc3ccccn23)nc2cc(C(=O)O)ccc21	54*	3	-2	12	3	3
SMILES	SIAE primary	PRMT1 FP inh	UHRF1 binding	TDP2 absorb	LEDGF integ inh	MBD2 DNA inh
COC(=O)[C@]12C[C@H](CC(=O)NCc3ccc(C)o3)C(=O)N(Cc3ccc(Cl)cc3Cl)C1=C[C@H](COCc1ccccc1)O[C@@H]2C	-2	2	-1	-7	0	-6
CSc1ccc(-c2ccco2)nn1	2	8	-5	1	0	-8
Cc1cccc(C(=O)NN2C(=O)C3C(c4ccccc4)C=CC(c4ccccc4)C3C2=O)c1 (stereo not given)	-47	1	-1	-1	0	2
COC(=O)[C@H](C)NC(=O)[C@@H]1CCCN1C(=O)CNP(=O)(OCc1ccccc1)OCc1ccccc1	2	-1	-1	7	1	2
CC(=O)Nc1ccc(SCC(=O)c2ccc(Br)s2)cc1	4	63*	-1	6	-1	2
OCCNc1nc(Nc2ccc(Br)cc2)nc2ccccc12	18*	-1	-2	4	1	4
CCOC(=O)[C@]12CCCCC/C=C\1N(CCc1ccc(Cl)cc1)C(=O)[C@H]2CC(=O)N1CCC(c2ccccc2)CC1	1	1	0	4	0	0
Cc1cccc(-c2cccc3c4c([nH]c23)[C@@H]2C[C@H](N(C)C(=O)c3ccccc3C)[C@H]([C@H](C)O)CN2CC4)c1	-5	-7	-2	-10	5	1
Cc1ccccc1N1CCN(C(=O)CCn2nnc3ccccc32)CC1	-3	0	1	3	-3	0
C/C=C/C=C/C(=O)N1C[C@H](C)N(C)C[C@H]1C	0	-1	3	-8	-1	1
Cc1ccc(C2=NC(=O)/C(=C/c3cc(O)c(O)c(Br)c3)S2)cc1	-6	23*	50*	-6	89*	38*
COC(=O)c1cc2c(c3c4ccccc4n(S(=O)(=O)c4cccc(C)c4)c13)C(=O)N(Cc1ccc(N(C)C)cc1)C2	0	22*	-3	2	4	-8
O=C(O)c1ccccc1CSC1=NCCS1	0	21*	3	-10	-1	3
CC(=O)Nc1ccc(S(=O)(=O)N2CCSC2c2ccco2)cc1 (stereo not given)	-4	10	27*	-6	4	12
COc1ccc(OC)c(CN2C(=O)c3ccnn3CC2(C)c2nnnn2C2CCCC2)c1 (stereo not given)	2	-1	-3	7	0	0
C[C@H]1CN([C@@H](C)CO)S(=O)(=O)c2ccc(C#Cc3ccccn3)cc2O[C@H]1CN(C)Cc1ccc(F)cc1	5	2	0	2	-3	1
CC(CCN1CCC(C(O)(c2ccccc2)c2ccccc2)CC1)Oc1ccc(C#N)cc1F (stereo not given)	2	-3	3	-6	8	-6
Cc1ccc2nc(-c3cccc(Br)c3)c(CC3CCCCC3)n2c1	4	3	21*	7	-1	6
